# Calls of active or inactive are those of the source. No cut-off for these calls is given here.
# Key:
# Bacillus subtilis [1] = test: Induction of yorB promoter in Bacillus subtilis IS34 after 3 hrs at 0.01 to 100 ug/ml by luciferase reporter gene assay; assay type: functional
# Summary of the method: (§1)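 Promoter–firefly luciferase fusions were built in B. subtilis IS34. Luminescence was read in a plate reader and expressed as percent of the untreated control. One representative experiment.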
# Bacillus subtilis [2] = test: Induction of recA promoter in Bacillus subtilis YB3001 using 4-methylumbelliferyl beta D-galactopyranoside as substrate incubated for 3 hrs prior to substrate addition measured after 1 hr by beta galactosidase reporter gene assay relative to control; assay type: functional
# Summary of the method: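 recA–β-galactosidase reporter in B. subtilis YB3001. Twofold compound dilutions in lysogeny broth were inoculated with mid-exponential cells and incubated 3 h at 37 °C, then frozen at −20 °C overnight. Cells were lysed with lysozyme (30 min, 37 °C) and Triton X-100. MUG was added and incubated 1 h at 25 °C. Fluorescence read at ex 360/em 450 nm.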
# Bacillus subtilis [3] = test: Induction of bmrC promoter in Bacillus subtilis IS34 promoter at 64 ug/mL after 3 hrs by luciferase reporter gene assay; assay type: functional, organism-based; summary of the method: as §1
# Bacillus subtilis [4] = test: Induction of helD promoter in Bacillus subtilis IS34 at 64 ug/mL after 3 hrs by luciferase reporter gene assay; assay type: functional, organism-based; summary of the method: as §1
# Bacillus subtilis [5] = test: Induction of liaI promoter in Bacillus subtilis IS34 promoter at 64 ug/mL after 3 hrs by luciferase reporter gene assay; assay type: functional, organism-based; summary of the method: as §1
# Bacillus subtilis [6] = test: Antibacterial activity against Bacillus subtilis subsp. subtilis str. 168 trpC2 assessed as growth inhibition measured at 5 mins interval over 20 hrs by spectrophotometric analysis relative to control; assay type: functional, organism-based
# Summary of the method: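 B. subtilis 168 trpC2 was grown in lysogeny broth, shaken, at 37 °C. Dilution and inoculum were as for broth microdilution. OD600 was read every 5 min over 20 h in untreated versus treated cultures.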
# Staphylococcus aureus [7] = test: Antibacterial activity against Staphylococcus aureus subsp. aureus Mu50 assessed as growth inhibition measured at 5 mins interval over 20 hrs by spectrophotometric analysis relative to control; assay type: functional
# Summary of the method: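 S. aureus Mu50 was grown in Mueller−Hinton broth at 37 °C with shaking between reads. Dilution and inoculum were as for broth microdilution, with compound at 0.031–64 μg/mL. OD600 was read at 5 min intervals over 20 h against an untreated control. Run in triplicate.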
# Klebsiella pneumoniae = test: Antibacterial activity against doxycycline, kanamycin-resistant Klebsiella pneumoniae ATCC 27799 assessed as growth inhibition by CLSI broth microdilution method; assay type: functional
# Summary of the method: (§2)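 MICs determined by CLSI broth microdilution in Mueller–Hinton broth. Inoculum was prepared by direct colony suspension, at 5 × 10^5 CFU/mL.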
# Escherichia coli [8] = test: Antibacterial activity against ciprofloxacin-resistant Escherichia coli WT-3-1 MB2 assessed as growth inhibition by CLSI broth microdilution method; assay type: functional; summary of the method: as §2
# Escherichia coli [9] = test: Antibacterial activity against Escherichia coli ATCC 25922 assessed as growth inhibition by CLSI broth microdilution method; assay type: functional
# Bacillus subtilis [10] = test: Antibacterial activity against Bacillus subtilis subsp. subtilis str. 168 trpC2 assessed as growth inhibition by CLSI broth microdilution method; assay type: functional
# Enterococcus faecium = test: Antibacterial activity against clarithromycin, erythromycin, telithromycin, vancomycin-resistant Enterococcus faecium 6011 assessed as growth inhibition by CLSI broth microdilution method; assay type: functional; summary of the method: as §2
# Enterococcus faecalis = test: Antibacterial activity against clarithromycin, erythromycin, moxifloxacin, telithromycin, vancomycin-resistant Enterococcus faecalis UW 2689 assessed as growth inhibition by CLSI broth microdilution method; assay type: functional; summary of the method: as §2
# Streptococcus agalactiae = test: Antibacterial activity against doxycycline-intermediate Streptococcus agalactiae 013761 assessed as growth inhibition by CLSI broth microdilution method; assay type: functional
# Streptococcus pneumoniae = test: Antibacterial activity against Streptococcus pneumoniae ATCC 49619 assessed as growth inhibition by CLSI broth microdilution method; assay type: functional
# Staphylococcus aureus [11] = test: (§3) Antibacterial activity against amoxicillin, chloramphenicol, ciprofloxacin, clindamycin, erythromycin, fosmidomycin, gentamycin, kanamycin, nitrofurantoin, telithromycin, methicillin-resistant Staphylococcus aureus 25697 assessed as growth inhibition by CLSI broth microdilution method; assay type: functional; summary of the method: as §2
# Staphylococcus aureus [12] = test: Antibacterial activity against Staphylococcus aureus ATCC 29213 assessed as growth inhibition by CLSI broth microdilution method; assay type: functional; summary of the method: as §2
# BALB/3T3 [13] = test: Cytotoxicity against mouse BALB/3T3 cells assessed as growth inhibition after 48 hrs by Alamar blue assay; assay type: cell-based; conditions: BALB/3T3, 48 h
# Summary of the method: (§4)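 THP-1 cells were kept in RPMI-1640 with 10% FCS. BALB/3T3 cells were kept in DMEM with 10% FCS. Cells were plated at 10^4 per well without antibiotics and exposed to 0.016−32 μg/mL (final, 0.32% DMSO) for 48 h at 37 °C, 5% CO2. AlamarBlue was added for 24 h more. Fluorescence (ex 560/em 600 nm) was expressed relative to untreated cells.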
# THP-1 [14] = test: Cytotoxicity against human THP1 cells assessed as growth inhibition after 48 hrs by Alamar blue assay; assay type: cell-based; conditions: THP-1, 48 h; summary of the method: as §4
# Pseudomonas aeruginosa = test: Antibacterial activity against ceftazidime, ciprofloxacin, cefepime, gentamycin, imipenem, meropenem, piperacillin/tazobactam-resistant Pseudomonas aeruginosa 63230 assessed as growth inhibition by CLSI broth microdilution method; assay type: functional; summary of the method: as §2
# Streptococcus pyogenes = test: Antibacterial activity against doxycycline-intermediate Streptococcus pyogenes 014327 assessed as growth inhibition by CLSI broth microdilution method; assay type: functional
# Staphylococcus aureus [15] = test: (§5) Antibacterial activity against ceftazidime, clarithromycin, ciprofloxacin, clindamycin, doxycycline, erythromycin, methicillin, moxifloxacin, kanamycin, telithromycin, rifampicin, methicillin-resistant, vancomycin-intermediate Staphylococcus aureus subsp. aureus Mu50 assessed as growth inhibition by CLSI broth microdilution method; assay type: functional; summary of the method: as §2
# Bacillus subtilis [16] = test: Induction of yorB promoter in Bacillus subtilis IS34 after 3 hrs by luciferase reporter gene assay relative to control; assay type: functional; summary of the method: as §1
# Staphylococcus aureus [17] = test: as §3, with “assessed as concentration required for partial growth inhibition” for “assessed as growth inhibition”; assay type: functional
# Bacillus subtilis [18] = test: Antibacterial activity against Bacillus subtilis subsp. subtilis str. 168 trpC2 assessed as concentration required for partial growth inhibition by CLSI broth microdilution method; assay type: functional
# Staphylococcus aureus [19] = test: as §5, with “assessed as concentration required for partial growth inhibition” for “assessed as growth inhibition”; assay type: functional
# Staphylococcus aureus [20] = test: Antibacterial activity against Staphylococcus aureus ATCC 29213 assessed as concentration required for partial growth inhibition by CLSI broth microdilution method; assay type: functional
# THP-1 [21] = test: Cytotoxicity against human THP1 cells assessed as growth inhibition up to 32 ug/mL after 48 hrs by Alamar blue assay; assay type: cell-based; conditions: thp-1, 48 h; summary of the method: as §4
# BALB/3T3 [22] = test: Cytotoxicity against mouse BALB/3T3 cells assessed as growth inhibition up to 32 ug/mL after 48 hrs by Alamar blue assay; assay type: cell-based; conditions: balb/3t3, 48 h; summary of the method: as §4
# Bacillus subtilis [23] = test: Antibacterial activity against Bacillus subtilis subsp. subtilis str. 168 trpC2 assessed as induction of SOS response-mediated DNA degradation at 0.125 ug/mL after 120 mins by DAPI staining-based fluorescence microscopic analysis; assay type: functional, organism-based
# Summary of the method: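 B. subtilis 168 trpC2 was grown in lysogeny broth to OD600 0.1−0.3, then treated in plates at 37 °C with shaking. Aliquots were taken 30−180 min after addition and stained 60 s with DAPI (1 μg/mL stock). Cells were immobilized on 1% agarose slides and imaged by phase contrast and fluorescence. Performed twice.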
# Bacillus subtilis [24] = test: Induction of yorB promoter in Bacillus subtilis IS34 after 3 hrs at 0.001 to 10 ug/ml by luciferase reporter gene assay; assay type: functional; summary of the method: as §1
Compound,Activity (Bacillus subtilis [2]),Activity (Bacillus subtilis [3]),Activity (Bacillus subtilis [4]),Activity (Bacillus subtilis [5]),growth inhibition (GI) (Bacillus subtilis [6]),MIC (Klebsiella pneumoniae),MIC (Escherichia coli [8]),MIC (Escherichia coli [9]),MIC (Bacillus subtilis [10]),MIC (Enterococcus faecium),MIC (Enterococcus faecalis),MIC (Streptococcus agalactiae),MIC (Streptococcus pneumoniae),MIC (Staphylococcus aureus [11]),MIC (Staphylococcus aureus [12]),IC50 (BALB/3T3 [13]),IC50 (THP-1 [14]),MIC (Pseudomonas aeruginosa),MIC (Streptococcus pyogenes),MIC (Staphylococcus aureus [15]),further results
"COc1cc2cc3c(c(O)c2c(O)c1-c1c(O)cc2c(O)c4c(cc2c1O)CC(C)(O)CC4=O)C(=O)CC(C)(O)C3 (single isomer, unassigned; atropisomer) [FLAVOMANNIN D]",Active,inactive,inactive,inactive,Active,> 64 µg/mL,> 64 µg/mL,> 64 µg/mL,64 µg/mL,> 64 µg/mL,32 µg/mL,> 64 µg/mL,64 µg/mL,8 µg/mL,8 µg/mL,> 32 µg/mL,> 32 µg/mL,> 64 µg/mL,64 µg/mL,8 µg/mL,concentration giving maximal yorB promoter induction (Bacillus subtilis [1]): 2 µg/mL; growth inhibition (GI) (Staphylococcus aureus [7]): Dose-dependent effect
"CC1(O)CC(=O)c2c(cc3cc(O)c(-c4c(O)cc5cc6c(c(O)c5c4O)C(=O)CC(C)(O)C6)c(O)c3c2O)C1 (single isomer, unassigned; atropisomer) [FLAVOMANNIN A]",–,inactive,inactive,inactive,Active,> 64 µg/mL,> 64 µg/mL,> 64 µg/mL,> 64 µg/mL,> 64 µg/mL,> 64 µg/mL,> 64 µg/mL,> 64 µg/mL,8 µg/mL,16 µg/mL,> 32 µg/mL,> 32 µg/mL,> 64 µg/mL,> 64 µg/mL,16 µg/mL,Activity (Bacillus subtilis [1]): inactive; fold change (FC) (Bacillus subtilis [2]): <2; Activity (Bacillus subtilis [16]): Active; growth inhibition (GI) (Staphylococcus aureus [7]): Dose-dependent effect
CO[C@@]12[C@H](COC(N)=O)C3=C(C(=O)C(C)=C(N)C3=O)N1C[C@@H]1N[C@@H]12,Active,–,–,–,–,–,–,–,–,–,–,–,–,–,–,–,–,–,–,–,–
"COc1cc2cc3c(c(O)c2c(O)c1-c1c(O)cc2cc4c(c(O)c2c1O)C(=O)CC(C)(O)C4)C(=O)CC(C)(O)C3 (single isomer, unassigned; atropisomer) [FLAVOMANNIN C]",–,inactive,inactive,inactive,Active,> 64 µg/mL,> 64 µg/mL,> 64 µg/mL,> 64 µg/mL,> 64 µg/mL,32 µg/mL,> 64 µg/mL,> 64 µg/mL,32 µg/mL,64 µg/mL,> 32 µg/mL,> 32 µg/mL,> 64 µg/mL,> 64 µg/mL,16 µg/mL,Activity (Bacillus subtilis [1]): inactive; growth inhibition (GI) (Staphylococcus aureus [7]): Dose-dependent effect
"Cc1cc(O)c2c(c1)C(=O)c1cc(O)c(-c3c(O)cc4c(O)c5c(cc4c3O)CC(C)(O)CC5=O)c(O)c1C2=O (single isomer, unassigned; atropisomer) [Talaromannin B]",Active,inactive,inactive,inactive,Active,> 64 µg/mL,> 64 µg/mL,> 64 µg/mL,> 64 µg/mL,> 64 µg/mL,64 µg/mL,64 µg/mL,32 µg/mL,16 µg/mL,16 µg/mL,> 32 µg/mL,> 32 µg/mL,> 64 µg/mL,32 µg/mL,8 µg/mL,concentration giving maximal yorB promoter induction (Bacillus subtilis [1]): 8 µg/mL; Activity (Bacillus subtilis [16]): Active; growth inhibition (GI) (Staphylococcus aureus [7]): Dose-dependent effect; MIC (Staphylococcus aureus [17]): 8 µg/mL
Cc1cc(O)c2c(c1)C(=O)c1cc(O)cc(O)c1C2=O [EMODIN],inactive,inactive,inactive,inactive,–,> 64 µg/mL,> 64 µg/mL,> 64 µg/mL,16 µg/mL,> 64 µg/mL,16 µg/mL,> 64 µg/mL,1 µg/mL,2 µg/mL,4 µg/mL,32 µg/mL,32 µg/mL,> 64 µg/mL,> 64 µg/mL,4 µg/mL,Activity (Bacillus subtilis [1]): inactive; MIC (Bacillus subtilis [18]): 8 µg/mL; MIC (Staphylococcus aureus [19]): 2 µg/mL; MIC (Staphylococcus aureus [20]): 2 µg/mL
Cc1cc(O)c2c(c1)C(=O)c1c(c(O)cc(O)c1-c1c(O)cc(O)c3c1C(=O)c1cc(C)cc(O)c1C3=O)C2=O [SKYRIN],inactive,inactive,inactive,inactive,–,> 64 µg/mL,> 64 µg/mL,> 64 µg/mL,4 µg/mL,32 µg/mL,16 µg/mL,> 64 µg/mL,4 µg/mL,4 µg/mL,4 µg/mL,–,–,> 64 µg/mL,> 64 µg/mL,2 µg/mL,Activity (Bacillus subtilis [1]): inactive; MIC (Staphylococcus aureus [20]): 2 µg/mL; growth inhibition (GI) (THP-1 [21]): Non-toxic; growth inhibition (GI) (BALB/3T3 [22]): Non-toxic
O=C(O)c1cn(C2CC2)c2cc(N3CCNCC3)c(F)cc2c1=O [CIPROFLOXACIN],Active,–,–,–,–,–,–,–,–,–,–,–,–,–,–,–,–,–,–,–,Activity (Bacillus subtilis [23]): Active; fold change (FC) (Bacillus subtilis [24]): 20
